Source: ChEMBL document CHEMBL1157749, “Novel N2-substituted pyrazolo[3,4-d]pyrimidine adenosine A3 receptor antagonists: inhibition of A3-mediated human glioblastoma cell proliferation” (J Med Chem, 2010)
Active and inactive are the calls of the source. The rule behind the calls is not given here.

Experiments:
[1] = target: T1, Adenosine receptor A1 (Homo sapiens, UniProt P30542); test: Displacement of [3H]DPCPX from human adenosine A1 receptor expressed in CHO cells; format: cell-based
T1 sequence (P30542 whole entry): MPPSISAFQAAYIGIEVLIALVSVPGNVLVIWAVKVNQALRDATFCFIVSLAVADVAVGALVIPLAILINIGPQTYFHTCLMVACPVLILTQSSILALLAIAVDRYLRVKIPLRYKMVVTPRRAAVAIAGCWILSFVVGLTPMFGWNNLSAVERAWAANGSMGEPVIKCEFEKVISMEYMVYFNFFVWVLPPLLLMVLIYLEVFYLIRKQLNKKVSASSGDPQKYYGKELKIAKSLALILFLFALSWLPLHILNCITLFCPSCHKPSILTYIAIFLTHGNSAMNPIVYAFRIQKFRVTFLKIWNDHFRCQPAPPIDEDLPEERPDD

[2] = target: Adenosine receptor A2a (Homo sapiens, UniProt P29274); test: biochemical; format: cell-based, CHO
Chain of Adenosine receptor A2a (P29274 whole entry): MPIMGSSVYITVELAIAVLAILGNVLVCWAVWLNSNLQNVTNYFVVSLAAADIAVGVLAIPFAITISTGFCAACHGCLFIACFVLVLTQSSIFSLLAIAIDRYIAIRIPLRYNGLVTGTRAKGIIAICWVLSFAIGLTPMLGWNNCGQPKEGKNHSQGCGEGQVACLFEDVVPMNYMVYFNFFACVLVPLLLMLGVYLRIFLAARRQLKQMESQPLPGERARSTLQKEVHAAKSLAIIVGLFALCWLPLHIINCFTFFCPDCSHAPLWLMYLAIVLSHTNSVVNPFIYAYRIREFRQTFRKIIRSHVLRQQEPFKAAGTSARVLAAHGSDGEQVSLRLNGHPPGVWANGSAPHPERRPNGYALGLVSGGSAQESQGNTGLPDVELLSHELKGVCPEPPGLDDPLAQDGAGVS

[3] = target: T2, Adenosine receptor A3 (Homo sapiens, UniProt P0DMS8); test: biochemical; format: cell-based, CHO
T2 sequence (P0DMS8 whole entry): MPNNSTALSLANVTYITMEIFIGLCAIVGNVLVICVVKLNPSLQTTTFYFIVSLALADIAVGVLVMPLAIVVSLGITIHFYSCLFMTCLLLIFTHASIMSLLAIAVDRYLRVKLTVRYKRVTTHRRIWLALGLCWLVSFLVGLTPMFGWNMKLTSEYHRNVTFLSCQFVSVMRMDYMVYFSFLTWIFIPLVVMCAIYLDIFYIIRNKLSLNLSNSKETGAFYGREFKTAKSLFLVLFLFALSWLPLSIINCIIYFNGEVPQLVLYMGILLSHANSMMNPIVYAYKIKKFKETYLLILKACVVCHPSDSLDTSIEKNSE

[4] = target: T3, Adenosine deaminase (Bos taurus) (UniProt P56658); test: Inhibition of bovine spleen adenosine deaminase at 10 uM after 2 mins by spectrophotometry
T3 sequence (whole entry): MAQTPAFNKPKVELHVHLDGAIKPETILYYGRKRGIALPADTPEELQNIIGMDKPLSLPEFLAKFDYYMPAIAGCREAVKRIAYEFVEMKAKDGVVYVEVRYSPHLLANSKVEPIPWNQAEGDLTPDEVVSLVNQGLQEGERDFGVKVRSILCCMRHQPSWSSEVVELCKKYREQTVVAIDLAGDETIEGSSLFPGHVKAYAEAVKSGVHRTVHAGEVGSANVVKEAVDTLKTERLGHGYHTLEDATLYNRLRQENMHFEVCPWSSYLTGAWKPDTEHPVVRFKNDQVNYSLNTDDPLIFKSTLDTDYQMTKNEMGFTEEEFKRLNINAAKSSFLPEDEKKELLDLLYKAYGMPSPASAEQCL
Summary of the method: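 Bovine spleen ADA at 0.3 nM with 50 μM adenosine in 50 mM potassium phosphate, pH 7.2, at 30 °C. Inhibitor is tested at 10 μM with final DMSO ≤4%. Deamination is followed as the change in A262 over 2 min, against a substrate-free blank.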

[5] = target: T4, Adenosine receptor A2b (Homo sapiens, UniProt P29275); test: Antagonist activity human recombinant adenosine A2B receptor expressed in CHO cells assessed as inhibition of NECA-mediated [3H]cAMP accumulation treated 15 mins before NECA challenge measured after 30 mins by liquid scintillation spectrometry; format: functional, cell-based
T4 sequence (P29275 whole entry): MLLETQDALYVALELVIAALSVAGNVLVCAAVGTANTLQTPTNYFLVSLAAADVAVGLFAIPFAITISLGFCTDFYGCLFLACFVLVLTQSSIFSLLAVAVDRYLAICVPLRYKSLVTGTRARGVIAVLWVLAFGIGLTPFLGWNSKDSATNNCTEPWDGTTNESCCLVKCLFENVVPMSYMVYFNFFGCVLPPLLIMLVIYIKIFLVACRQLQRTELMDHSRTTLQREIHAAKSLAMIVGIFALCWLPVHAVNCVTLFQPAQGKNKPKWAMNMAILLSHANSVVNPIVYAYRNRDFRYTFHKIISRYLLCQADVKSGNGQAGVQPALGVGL
Summary of the method: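 CHO cells stably expressing hA2B are pre-incubated 15 min at 37 °C in DMEM with ADA 1 U/mL and Ro 20-1724 20 μM. […] Cells are lysed in 0.4 N HCl. cAMP is measured by [3H]cAMP competition with bovine adrenal binding protein (150 min, 0 °C), with filtration and scintillation counting. Mean ± SEM, four experiments in triplicate.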

[6] = target: T2, Adenosine receptor A3; test: Antagonist activity human recombinant adenosine A3 receptor expressed in CHO cells assessed as blockade of NECA-mediated inhibition of forskolin-stimulated [3H]cAMP production treated 15 mins before NECA challenge measured after 30 mins by liquid scintillation spectrometry; format: functional, cell-based
Summary of the method: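 hA3-expressing CHO cells are pre-incubated 15 min at 37 °C with ADA 1 U/mL and Ro 20-1724 20 μM. […] HCl lysates are assayed for cAMP by [3H]cAMP/binding-protein competition with scintillation read-out. IC50 is reported as mean ± SEM of four experiments in triplicate.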

[7] = tested on: U-87 MG; test: Inhibition of Cl-IB-MECA-mediated human U87MG cell proliferation after 48 hrs by trypan blue exclusion assay; format: functional, cell-based, U-87MG ATCC
Summary of the method: (§1)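 U87MG cells in RPMI/10% FBS are arrested in G1 (0.5% FBS, 48 h). They are then treated 48 h with Cl-IB-MECA 100 nM or IB-MECA 12 nM, with or without antagonist at 0.1–10 nM or 0.01–5 nM. Live cells are counted by 0.4% trypan blue exclusion in a haemocytometer and expressed as % of control, mean ± SEM.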

[8] = tested on: U-87 MG; test: Inhibition of IBMECA-mediated human U87MG cell proliferation after 48 hrs by trypan blue exclusion assay; format: functional, cell-based, U-87MG ATCC; summary of the method: as §1
[9] = tested on: U-87MG ATCC; test: Antiproliferative activity against human U87MG cell proliferation at 0.1 to 10 nM after 48 hrs by trypan exclusion assay; format: functional, cell-based; summary of the method: as §1
[10] = target: T2, Adenosine receptor A3; test: Antagonist activity at adenosine A3 receptor in human U87MG cells assessed as inhibition of Cl-IB-MECA-mediated ERK1/2 phosphorylation after 30 mins by ELISA; format: functional, cell-based, U-87MG ATCC
[11] = target: T5, Mitogen-activated protein kinase; ERK1/ERK2 (Homo sapiens) (UniProt P27361+P28482); test: Modulation of ERK1/2 phosphorylation in human U87MG cells at 0.25 to 10 nM after 30 mins by ELISA; format: cell-based; conditions: U-87MG ATCC
T5 sequence (P27361 whole entry, looked up): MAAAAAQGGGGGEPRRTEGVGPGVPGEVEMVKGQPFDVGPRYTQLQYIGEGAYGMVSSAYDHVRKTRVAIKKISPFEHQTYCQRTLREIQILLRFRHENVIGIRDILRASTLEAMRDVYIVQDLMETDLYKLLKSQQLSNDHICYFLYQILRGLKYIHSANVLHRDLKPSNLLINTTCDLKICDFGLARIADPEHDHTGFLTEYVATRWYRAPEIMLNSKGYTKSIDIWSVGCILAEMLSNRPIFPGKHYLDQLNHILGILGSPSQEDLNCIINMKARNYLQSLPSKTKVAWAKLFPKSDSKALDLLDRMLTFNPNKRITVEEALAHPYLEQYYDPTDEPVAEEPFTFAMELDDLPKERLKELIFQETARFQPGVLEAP
T5 sequence (P28482 whole entry, looked up): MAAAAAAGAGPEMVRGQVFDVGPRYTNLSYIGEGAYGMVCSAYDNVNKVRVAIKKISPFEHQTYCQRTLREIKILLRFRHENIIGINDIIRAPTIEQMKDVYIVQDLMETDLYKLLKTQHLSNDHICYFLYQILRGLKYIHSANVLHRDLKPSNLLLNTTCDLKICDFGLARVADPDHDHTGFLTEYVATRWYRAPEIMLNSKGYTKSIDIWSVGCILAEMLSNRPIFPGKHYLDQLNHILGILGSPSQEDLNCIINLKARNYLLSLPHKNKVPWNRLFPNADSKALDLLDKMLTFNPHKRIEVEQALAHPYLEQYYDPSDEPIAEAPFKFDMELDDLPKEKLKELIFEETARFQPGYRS

[12] = Octanol-water partition coefficient, log P of the compound; format: physicochemical
[13] = tested on: U-87MG ATCC; test: Antiproliferative activity against human U87MG cell proliferation at 0.01 to 5 nM after 48 hrs by trypan exclusion assay; format: functional, cell-based; summary of the method: as §1
[14] = target: T5, Mitogen-activated protein kinase; ERK1/ERK2 (Homo sapiens); test: Modulation of ERK1/2 phosphorylation in human U87MG cells at 0.05 to 1 nM after 30 mins by ELISA; format: cell-based; conditions: U-87MG ATCC

COc1ccc(C(=O)Nc2nc(-c3ccccc3)nc3nn(CCc4ccccc4)cc23)cc1
Ki [1]: 2400 nM
Ki [2]: 1140 nM
Ki [3]: 45.2 nM

COc1ccc(C(=O)Nc2nc(-c3ccccc3)nc3nn(Cc4ccccc4)cc23)cc1
Ki [1]: > 10000 nM
Ki [2]: > 10000 nM
Ki [3]: 22.1 nM

O=C(Nc1nc(-c2ccccc2)nc2nn(Cc3ccccc3)cc12)c1ccccc1
Ki [1]: 53 nM
Ki [2]: 181 nM
Ki [3]: 3 nM
inhibition [4]: inactive
IC50 [5]: 272 nM
IC50 [6]: 53 nM

Cn1cc2c(N)nc(-c3ccccc3)nc2n1
Ki [1]: 585 nM
Ki [2]: > 10000 nM
Ki [3]: 922 nM
inhibition [4]: inactive

COc1ccc(NC(=O)Nc2nc(-c3ccccc3)nc3nn(Cc4ccccc4)cc23)cc1
Ki [1]: > 10000 nM
Ki [2]: > 10000 nM
Ki [3]: 2.9 nM
inhibition [4]: inactive
IC50 [5]: 1470 nM
IC50 [6]: 8.2 nM

Cn1cc2c(NC(=O)c3ccccc3)nc(-c3ccccc3)nc2n1
Ki [1]: 334 nM
Ki [2]: 728 nM
Ki [3]: 0.6 nM
inhibition [4]: inactive
IC50 [7]: 0.17 nM
IC50 [8]: 0.41 nM
Activity [9]: inactive
IC50 [5]: 49.8 nM
IC50 [6]: 1.9 nM
IC50 [10]: 0.74 nM
Activity [11]: inactive
logP [12]: 3.8

O=C(Nc1nc(-c2ccccc2)nc2nn(Cc3ccccc3)cc12)c1cccc(Cl)c1
Ki [1]: > 10000 nM
Ki [2]: > 10000 nM
Ki [3]: 3.7 nM
inhibition [4]: inactive
IC50 [5]: 1330 nM
IC50 [6]: 7.6 nM

O=C(Nc1ncnc2nn(Cc3ccccc3)cc12)c1ccccc1
Ki [1]: > 10000 nM
Ki [2]: > 10000 nM
Ki [3]: > 1000 nM

O=C(Nc1cccc(Cl)c1)Nc1nc(-c2ccccc2)nc2nn(Cc3ccccc3)cc12
Ki [1]: > 10000 nM
Ki [2]: > 10000 nM
Ki [3]: 121 nM

Cn1cc2c(NC(=O)c3cccc(Cl)c3)nc(-c3ccccc3)nc2n1
Ki [1]: 1080 nM
Ki [2]: 886 nM
Ki [3]: 5.9 nM
inhibition [4]: inactive

O=C(Nc1ccccc1)Nc1nc(-c2ccccc2)nc2nn(Cc3ccccc3)cc12
Ki [1]: 290 nM
Ki [2]: > 10000 nM
Ki [3]: 2.9 nM
inhibition [4]: inactive
IC50 [5]: 1320 nM
IC50 [6]: 5.7 nM

O=C(Nc1ncnc2nn(Cc3ccccc3)cc12)c1cccc(Cl)c1
Ki [1]: > 10000 nM
Ki [2]: 4900 nM
Ki [3]: > 1000 nM

O=C(Nc1nc(-c2ccccc2)nc2nn(CCc3ccccc3)cc12)c1cccc(Cl)c1
Ki [1]: 1050 nM
Ki [2]: 314 nM
Ki [3]: 22.3 nM

Nc1nc(-c2ccccc2)nc2nn(CCc3ccccc3)cc12
Ki [1]: 2500 nM
Ki [2]: 1000 nM
Ki [3]: 503 nM
inhibition [4]: inactive

O=C(Nc1nc(-c2ccccc2)nc2nn(CCc3ccccc3)cc12)c1ccccc1
Ki [1]: 27 nM
Ki [2]: 227 nM
Ki [3]: 43.7 nM

Cn1cc2c(NC(=O)Nc3ccccc3)nc(-c3ccccc3)nc2n1
Ki [1]: > 10000 nM
Ki [2]: > 10000 nM
Ki [3]: 20.9 nM
inhibition [4]: inactive

Nc1nc(-c2ccccc2)nc2nn(Cc3ccccc3)cc12
Ki [1]: 312 nM
Ki [2]: 121 nM
Ki [3]: 93 nM
inhibition [4]: inactive

COc1ccc(NC(=O)Nc2nc(-c3ccccc3)nc3nn(CCc4ccccc4)cc23)cc1
Ki [1]: > 10000 nM
Ki [2]: > 10000 nM
Ki [3]: > 1000 nM

COc1ccc(C(=O)Nc2ncnc3nn(Cc4ccccc4)cc23)cc1
Ki [1]: > 10000 nM
Ki [2]: > 10000 nM
Ki [3]: > 1000 nM

Cn1cc2c(NC(=O)Nc3cccc(Cl)c3)nc(-c3ccccc3)nc2n1
Ki [1]: 922 nM
Ki [2]: > 10000 nM
Ki [3]: 29.1 nM
inhibition [4]: inactive

O=C(Nc1cccc(Cl)c1)Nc1nc(-c2ccccc2)nc2nn(CCc3ccccc3)cc12
Ki [1]: > 10000 nM
Ki [2]: > 10000 nM
Ki [3]: > 1000 nM

O=C(Nc1ccccc1)Nc1nc(-c2ccccc2)nc2nn(CCc3ccccc3)cc12
Ki [1]: 1700 nM
Ki [2]: 96 nM
Ki [3]: 36.3 nM

COc1ccc(NC(=O)Nc2nc(-c3ccccc3)nc3nn(C)cc23)cc1
Ki [1]: > 10000 nM
Ki [2]: > 10000 nM
Ki [3]: 358 nM
inhibition [4]: inactive

COc1ccc(C(=O)Nc2nc(-c3ccccc3)nc3nn(C)cc23)cc1
Ki [1]: 1040 nM
Ki [2]: 3180 nM
Ki [3]: 0.18 nM
inhibition [4]: inactive
IC50 [7]: 0.091 nM
IC50 [8]: 0.057 nM
Activity [13]: inactive
IC50 [5]: 53.9 nM
IC50 [6]: 2.4 nM
IC50 [10]: 0.061 nM
Activity [14]: inactive
logP [12]: 4
